This note sets out measurements from ChEMBL document CHEMBL1126217, “Side-chain derivatives of biologically active nucleosides. 1. Side-chain analogs of 3'-azido-3'-deoxythymidine (AZT)” (J Med Chem, 1992).

Values after ≈ are worked out from the molar mass of the structure shown. Active and inactive are the calls of the source. The calls are words filed in the database; no cut-off is given here.

Test [1] has as its system Vaccinia virus. Description: Inhibitory activity against Vaccinia virus(VV)at a concentration 400 ug/mL; not effective. It counts as functional, organism-based. To be noted: Orthopoxvirus vaccinia.
The nature of test [2]: Inhibitory activity against herpes simplex virus type-1 (HSV-1) at a concentration 400 ug/mL; not effective. It counts as functional, organism-based. To be noted: Human alphaherpesvirus 1.
The test system of test [3] is Human alphaherpesvirus 2. Description: Inhibitory activity against herpes simplex virus type-2 (HSV-2) at a concentration 400 ug/mL; not effective. It counts as functional, organism-based.
The test system of test [4] is Human immunodeficiency virus. Description: Compound was evaluated for the cytotoxic concentration against HIV. The format is functional. To be noted: Human immunodeficiency virus 1. The procedure, abridged: (§1)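 Infected cells mixed with serial compound dilutions (tested up to 200 μg/mL) and incubated 5 days at 37 °C. Viable cells counted microscopically in a hematocytometer by trypan blue exclusion to give 50% effective and cytotoxic concentrations.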

For test [5], the system named is Human alphaherpesvirus 2. Description: Inhibitory activity towards herpes simplex virus type-2 (HSV-2).
Test [6] deals with Vaccinia virus. Description: Inhibitory activity towards Vaccinia virus(VV). To be noted: Orthopoxvirus vaccinia. It counts as functional.
For test [7], the system named is Vesicular stomatitis virus. Kind of test: Inhibitory activity towards Vesicular stomatitis virus(VSV). The format is functional.
The test system of another test is Human alphaherpesvirus 1. Description: Inhibitory activity towards herpes simplex virus type-1 (HSV-1).
The test system of the next test is MT4. Kind of test: Inhibitory activity toward HIV replication in MT-4 cells. The format is functional, cell-based. Particulars: Homo sapiens. In short, it runs like this:
as §1

Test [8] deals with Vaccinia virus. Kind of test: Inhibitory activity against Vaccinia virus(VV) at a concentration 400 ug/mL; not effective. It counts as functional, organism-based. Particulars: Orthopoxvirus vaccinia.

For the compound `Cc1cn(C2CC(N=[N+]=[N-])C([C@H](C)O)O2)c(=O)[nH]c1=O` (some centres not stated), the CC50 entry in the test on Vaccinia virus [1] and with Human alphaherpesvirus 2 [3] was “inactive” in each case. Also, the HSV-1 inhibitory activity entry in test [2] is “inactive”. The compound further displayed a CC50 in test [4] greater than 200 µg/mL.
Regarding `Cc1cn(C2CC(N=[N+]=[N-])C([C@@H](C)O)O2)c(=O)[nH]c1=O` (some centres not stated), the CC50 in the test on Human alphaherpesvirus 2 [5] was 300 µg/mL (≈ 1070 µM); in the test with Vaccinia virus [6], 300 µg/mL (≈ 1070 µM); in [7], greater than 400 µg/mL; with Human alphaherpesvirus 1, 150 µg/mL (≈ 533 µM); in [4] it was greater than 200 µg/mL.
`Cc1cn(C2CC(N=[N+]=[N-])C([C@@H](O)CO)O2)c(=O)[nH]c1=O` (some centres not stated): the CC50 result in the test on Vaccinia virus [1] and in the test with Human alphaherpesvirus 2 [3] was “inactive” each time. Besides, the HSV-1 inhibitory activity entry in test [2] is “inactive”. In test [4], this compound came in with a CC50 of 17.7 µg/mL (≈ 59.5 µM).
Take `Cc1cn(C2CC(N=[N+]=[N-])C([C@H](O)CO)O2)c(=O)[nH]c1=O` (some centres not stated): the CC50 entry in the test with Vaccinia virus [1] and with Human alphaherpesvirus 2 [3] was “inactive” in each case. Besides, the HSV-1 inhibitory activity entry in test [2] is “inactive”. Also, in [4], the CC50 was greater than 200 µg/mL.
In the test with MT4, `Cc1cn([C@H]2C[C@H](N=[N+]=[N-])[C@@H](CO)O2)c(=O)[nH]c1=O` [ZIDOVUDINE] showed an EC50 of 0.002 µg/mL (≈ 0.00748 µM).
For the compound `Cc1cn(C2CC(N=[N+]=[N-])C(CCO)O2)c(=O)[nH]c1=O` (configuration not stated), the CC50 result in the test with Vaccinia virus [8] and in the test with Human alphaherpesvirus 2 [3] was “inactive” in each case. Besides, the HSV-1 inhibitory activity result in test [2] is “inactive”. Further, the CC50 in test [4] is 200 µg/mL (≈ 711 µM).
